What was measured:
BCM3107 TNBC PDX = experiment: Patient-derived xenograft in NSG mice; format: in vivo, mouse; details: 5D4 40 mg/kg i.p. twice weekly; talazoparib 0.5 mg/kg daily × 5 per week
BCM2665 PDX = experiment: IHC of cleaved PARP1 in PDX tumors; format: in vivo, mouse
Summary of the method: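 Tumors were taken the day after the last dose for cleaved PARP1 IHC. Percent positive cells was scored on twelve 10× images from three xenografts per group.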

[1] = tested on: mouse intestinal epithelium; experiment: IHC of cleaved PARP1 and Ki67 in mouse intestine; format: in vivo; details: mice of the BCM2665 experiment
Summary of the method: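 NSG mice carried BCM2665 breast cancer PDX. Mice were euthanized the day after the last dose. Intestine was IHC-stained for cleaved PARP1 (10× objective), with percent positive cells determined by image analysis. Ki67 IHC was done on intestinal epithelium (20× objective).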

[2] = ref [1]; cited from earlier work

SMILES: Cn1ncnc1[C@H]1c2n[nH]c(=O)c3cc(F)cc(c23)N[C@@H]1c1ccc(F)cc1 [talazoparib]
- tumor response, single agent (BCM3107 TNBC PDX): resistant
- apoptosis in PDX (PARP-1 cleavage, IHC) (BCM2665 PDX): only had mild proapoptotic effect
- apoptosis and Ki67 staining in mouse intestinal epithelium [1]: neither induced apoptosis nor affected Ki67 staining

SMILES: CNCc1ccc(-c2[nH]c3cc(F)cc4c3c2CCNC4=O)cc1 [rucaparib]
- viability of nontransformed hepatocytes (AML12 mouse hepatocytes): did not elicit any effect

SMILES: O=C(O)CN(CC(=O)O)Cc1cc2c(cc1O)Oc1cc(O)c(CN(CC(=O)O)CC(=O)O)cc1C21OC(=O)c2ccccc21 [calcein]
- membrane permeability [2]: lacks membrane permeability

— paper PMC10622895 (Proceedings of the National Academy of Sciences of the …, 2023)
